Measured values: ChEMBL document CHEMBL2331234, “Novel analgesic/anti-inflammatory agents: 1,5-diarylpyrrole nitrooxyalkyl ethers and related compounds as cyclooxygenase-2 inhibiting nitric oxide donors” (J Med Chem, 2013)
Active and inactive are the calls of the source. No cut-off for these calls is given here.

Legend:
[1] = test system: Rattus norvegicus; assay: Antiinflammatory activity in Sprague-Dawley/Wistar rat assessed as decrease in carrageenan-induced paw edema at 40 mg/kg, po administered 3 hrs 30 mins after carrageenan-challenge measured after 60 mins (reference value: 2.48 +/- 0.06 mL); assay type: functional
[2] = test system: Rattus norvegicus; assay: Antiinflammatory activity in Sprague-Dawley/Wistar rat assessed as decrease in carrageenan-induced paw edema at 20 mg/kg, po administered 3 hrs 30 mins after carrageenan-challenge measured after 60 mins (reference value: 2.48 +/- 0.06 mL); assay type: functional
[3] = test system: Rattus norvegicus; assay: Antiinflammatory activity in Sprague-Dawley/Wistar osteoarthritis model rat assessed as decrease in monoiodoacetate-induced hyperalgesia at 20 mg/kg, po bid for 14 days administered from day of monoiodoacetate-challenge followed by additional compound treatment after 30 mins […] by paw pressure test (reference value: 30.4 +/- 3.1 g); assay type: functional
[4] = test system: Mus musculus; assay: Antinociceptive activity in po dosed Swiss albino mouse assessed as reduction in number of acetic acid-induced writhing counted 5 mins after acetic acid challenge counted for 10 mins; assay type: functional; details: read-out: MED
How it was run: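 Male Swiss albino mice (23-25 g) dosed orally, then given 0.6% acetic acid (10 mL/kg) ip. Stretching movements counted for 10 min, starting 5 min after the acetic acid. Control group received CMC. At least 7 mice/group; mean ± SEM, ANOVA with Fisher's PLSD.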

[5] = test system: Aorta; assay: Vasorelaxant activity in Wistar rat endothelium-removed thoracic aortic rings assessed as reduction of KCl-induced vasoconstriction at 0.001 uM to 10 uM treated after KCl-challenge relative to control; assay type: functional
How it was run: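 Thoracic aortic rings from male Wistar rats (250-350 g), endothelium removed by rubbing; removal confirmed as <10% relaxation to ACh 10 µM in KCl 30 mM-contracted rings. Rings contracted with KCl 30 mM; at plateau, 3-fold increasing compound concentrations (1 nM-10 µM) added. Isometric tension recorded. Emax given as % of KCl tone; pIC50 as -log molar concentration halving that tone. 6-10 experiments; also run with ODQ 1 µM.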

[6] = test system: Rattus norvegicus; assay: Antiinflammatory activity in Sprague-Dawley/Wistar rat assessed as decrease in carrageenan-induced hyperalgesia at 40 mg/kg, po administered 4 hrs after carrageenan-challenge measured after 60 mins (reference value: 33.9 +/- 3.7 g); assay type: functional
[7] = test system: Rattus norvegicus; assay: Antiinflammatory activity in Sprague-Dawley/Wistar rat assessed as decrease in carrageenan-induced hyperalgesia at 20 mg/kg, po administered 4 hrs after carrageenan-challenge measured after 120 mins (reference value: 31.4 +/- 3.7 g); assay type: functional
[8] = test system: Rattus norvegicus; assay: Antiinflammatory activity in Sprague-Dawley/Wistar rat assessed as decrease in carrageenan-induced hyperalgesia at 20 mg/kg, po administered 4 hrs after carrageenan-challenge measured after 30 mins (reference value: 34.8 +/- 3.0 g); assay type: functional
[9] = (§1) Inhibition of interleukin 1 beta-induced glycosaminoglycan release in bovine articular cartilage of metacarpophalangeal joints of feet treated 48 hrs after interleukin 1beta-challenge by DMB colorimetric assay; assay type: functional, Bos taurus
How it was run: (§2)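 Bovine metacarpophalangeal cartilage slices (about 100 mg per well) were cultured in serum-free DMEM at 37 °C, 5% CO2, with medium changed on days 1 and 2. On day 3 the slices were challenged with IL-1β 30 ng/mL plus compound for 48 h. GAG release was measured by the DMB (Farndale) assay and expressed as % of IL-1β alone, n = 3. EC50 is given with 95% CI.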

[10] = organism: Bos taurus; assay: as §1; assay type: functional; how it was run: as §2
[11] = biological target: T1, Prostaglandin G/H synthase 1 (Mus musculus, UniProt P22437); assay: Inhibition of arachidonic acid-induced COX1 activity in mouse J774 cells assessed as decrease in PGE2 levels incubated for 15 mins prior to arachidonic acid-challenge measured after 30 mins by RIA; assay type: cell-based
T1 sequence (P22437 whole entry): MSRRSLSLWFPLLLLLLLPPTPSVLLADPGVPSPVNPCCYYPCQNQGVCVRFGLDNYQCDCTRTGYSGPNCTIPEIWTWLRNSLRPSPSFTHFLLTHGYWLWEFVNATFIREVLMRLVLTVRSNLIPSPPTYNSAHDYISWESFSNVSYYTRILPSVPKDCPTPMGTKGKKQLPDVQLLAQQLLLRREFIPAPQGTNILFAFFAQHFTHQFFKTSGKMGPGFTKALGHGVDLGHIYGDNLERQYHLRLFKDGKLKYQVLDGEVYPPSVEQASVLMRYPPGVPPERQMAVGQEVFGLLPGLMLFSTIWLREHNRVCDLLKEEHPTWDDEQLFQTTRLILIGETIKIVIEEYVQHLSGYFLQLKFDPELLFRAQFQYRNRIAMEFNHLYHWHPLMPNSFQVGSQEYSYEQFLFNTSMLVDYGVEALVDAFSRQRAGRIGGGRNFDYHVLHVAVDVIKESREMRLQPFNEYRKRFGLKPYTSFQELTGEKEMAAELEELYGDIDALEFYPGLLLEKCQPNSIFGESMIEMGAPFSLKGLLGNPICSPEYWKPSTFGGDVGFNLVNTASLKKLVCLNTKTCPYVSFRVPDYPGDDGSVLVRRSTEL
How it was run: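 Cells were in DMEM with 10% FBS and adhered for 2 h at 37 °C. They were pretreated with compound (10 µM; 0.1-1 µM where inhibition exceeded 50%) for 15 min, then given 15 µM arachidonic acid for 30 min at 37 °C. Supernatant PGE2 was measured by RIA. Triplicate wells were used and the mean of three experiments reported. IC50 came from a variable-slope sigmoidal fit.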

[12] = test system: Rattus norvegicus; assay: Antiinflammatory activity in Sprague-Dawley/Wistar rat assessed as decrease in carrageenan-induced hyperalgesia at 20 mg/kg, po administered 4 hrs after carrageenan-challenge measured after 60 mins (reference value: 33.9 +/- 3.7 g); assay type: functional
[13] = test system: Rattus norvegicus; assay: Antiinflammatory activity in Sprague-Dawley/Wistar osteoarthritis model rat assessed as decrease in monoiodoacetate-induced hyperalgesia at 20 mg/kg, po bid for 14 days administered from day of monoiodoacetate-challenge […] post by paw pressure test (reference value: 32.6 +/- 2.9 g); assay type: functional
[14] = test system: Rattus norvegicus; assay: Antiinflammatory activity in Sprague-Dawley/Wistar rat assessed as decrease in carrageenan-induced hyperalgesia at 40 mg/kg, po administered 4 hrs after carrageenan-challenge measured after 30 mins (reference value: 34.8 +/- 3.0 g); assay type: functional
[15] = test system: Rattus norvegicus; assay: Antiinflammatory activity in Sprague-Dawley/Wistar rat assessed as decrease in carrageenan-induced hyperalgesia at 40 mg/kg, po administered 4 hrs after carrageenan-challenge measured after 120 mins (reference value: 31.4 +/- 3.7 g); assay type: functional
[16] = biological target: T2, Prostaglandin G/H synthase 2 (Homo sapiens) (UniProt P35354); assay: Inhibition of COX2 in human whole blood assessed as reduction in LPS-induced PGE2 generation pre-treated prior to LPS-challenge
T2 sequence (whole entry): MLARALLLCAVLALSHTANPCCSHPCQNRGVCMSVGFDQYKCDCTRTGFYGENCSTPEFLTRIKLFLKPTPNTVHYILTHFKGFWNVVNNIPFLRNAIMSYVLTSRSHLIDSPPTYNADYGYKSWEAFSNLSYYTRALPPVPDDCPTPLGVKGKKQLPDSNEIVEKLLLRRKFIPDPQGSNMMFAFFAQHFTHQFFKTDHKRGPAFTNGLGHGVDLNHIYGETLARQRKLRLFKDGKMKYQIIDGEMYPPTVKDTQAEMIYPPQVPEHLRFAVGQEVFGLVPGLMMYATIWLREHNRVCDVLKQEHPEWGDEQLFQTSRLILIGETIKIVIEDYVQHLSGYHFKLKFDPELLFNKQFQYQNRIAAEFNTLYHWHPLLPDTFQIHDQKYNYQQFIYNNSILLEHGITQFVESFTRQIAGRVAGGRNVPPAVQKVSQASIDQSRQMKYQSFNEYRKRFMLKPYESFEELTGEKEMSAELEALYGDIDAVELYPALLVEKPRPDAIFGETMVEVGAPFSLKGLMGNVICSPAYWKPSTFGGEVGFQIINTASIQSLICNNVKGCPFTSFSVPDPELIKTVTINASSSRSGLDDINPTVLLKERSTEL
How it was run: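 Heparinized whole blood came from three healthy volunteers pretreated with aspirin 300 mg 48 h before sampling to suppress platelet COX-1. Compounds in DMSO were added at 0.1-300 µM final. Blood was incubated with LPS 10 µg/mL for 24 h at 37 °C. Plasma PGE2 was measured by RIA.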

[17] = biological target: Prostaglandin G/H synthase 1 (Homo sapiens, UniProt P23219); assay: Inhibition of COX1 in human whole blood assessed as reduction in TXB2 generation
Sequence of Prostaglandin G/H synthase 1 (Homo sapiens, UniProt P23219) (P23219 whole entry): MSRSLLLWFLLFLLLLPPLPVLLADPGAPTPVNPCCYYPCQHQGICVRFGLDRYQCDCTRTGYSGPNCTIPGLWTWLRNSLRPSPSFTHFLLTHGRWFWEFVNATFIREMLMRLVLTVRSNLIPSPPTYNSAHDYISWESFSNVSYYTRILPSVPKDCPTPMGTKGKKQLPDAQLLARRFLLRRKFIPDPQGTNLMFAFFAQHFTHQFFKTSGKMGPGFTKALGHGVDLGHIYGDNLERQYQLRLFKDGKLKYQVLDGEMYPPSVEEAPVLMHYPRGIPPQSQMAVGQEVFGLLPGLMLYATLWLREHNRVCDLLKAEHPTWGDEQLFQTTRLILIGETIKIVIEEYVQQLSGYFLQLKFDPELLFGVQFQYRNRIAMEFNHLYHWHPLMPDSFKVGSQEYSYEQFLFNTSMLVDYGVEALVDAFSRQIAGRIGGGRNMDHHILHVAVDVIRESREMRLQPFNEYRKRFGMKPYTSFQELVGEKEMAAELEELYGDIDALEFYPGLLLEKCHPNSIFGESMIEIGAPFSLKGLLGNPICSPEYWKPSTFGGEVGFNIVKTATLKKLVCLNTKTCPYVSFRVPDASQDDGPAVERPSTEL
How it was run: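 Clotting assay in whole blood from three healthy volunteers with no NSAID for 2 weeks. Compounds in DMSO were added at 0.1-300 µM final. Blood clotted in glass tubes at 37 °C for 1 h. Serum TXB2 was measured by RIA as a reflection of platelet COX-1 activity driven by endogenous thrombin.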

[18] = test system: Rattus norvegicus; assay: Antiinflammatory activity in Sprague-Dawley/Wistar rat assessed as decrease in carrageenan-induced paw edema at 10 mg/kg, po administered 3 hrs 30 mins after carrageenan-challenge measured after 60 mins (reference value: 2.48 +/- 0.06 mL); assay type: functional
[19] = test system: Rattus norvegicus; assay: Antiinflammatory activity in Sprague-Dawley/Wistar rat assessed as decrease in carrageenan-induced hyperalgesia at 10 mg/kg, po administered 4 hrs after carrageenan-challenge measured after 30 mins (reference value: 34.8 +/- 3.0 g); assay type: functional
[20] = test system: Rattus norvegicus; assay: Antiinflammatory activity in Sprague-Dawley/Wistar rat assessed as decrease in carrageenan-induced hyperalgesia at 3 mg/kg, po administered 4 hrs after carrageenan-challenge measured after 120 mins (reference value: 31.4 +/- 3.7 g); assay type: functional
[21] = test system: Rattus norvegicus; assay: Antiinflammatory activity in Sprague-Dawley/Wistar rat assessed as decrease in carrageenan-induced hyperalgesia at 10 mg/kg, po administered 4 hrs after carrageenan-challenge measured after 60 mins (reference value: 33.9 +/- 3.7 g); assay type: functional
[22] = test system: Rattus norvegicus; assay: Antiinflammatory activity in Sprague-Dawley/Wistar rat assessed as decrease in carrageenan-induced hyperalgesia at 3 mg/kg, po administered 4 hrs after carrageenan-challenge measured after 60 mins (reference value: 33.9 +/- 3.7 g); assay type: functional
[23] = test system: Rattus norvegicus; assay: Antiinflammatory activity in Sprague-Dawley/Wistar rat assessed as decrease in carrageenan-induced paw edema at 3 mg/kg, po administered 3 hrs 30 mins after carrageenan-challenge measured after 60 mins (reference value: 2.48 +/- 0.06 mL); assay type: functional
[24] = test system: Rattus norvegicus; assay: Antiinflammatory activity in Sprague-Dawley/Wistar rat assessed as decrease in carrageenan-induced hyperalgesia at 10 mg/kg, po administered 4 hrs after carrageenan-challenge measured after 120 mins (reference value: 31.4 +/- 3.7 g); assay type: functional
[25] = test system: Rattus norvegicus; assay: Antiinflammatory activity in Sprague-Dawley/Wistar rat assessed as decrease in carrageenan-induced hyperalgesia at 3 mg/kg, po administered 4 hrs after carrageenan-challenge measured after 30 mins (reference value: 34.8 +/- 3.0 g); assay type: functional

Work on `Cc1c(CCOCCO)cc(-c2ccc(S(C)(=O)=O)cc2)n1-c1ccc(F)cc1` yielded an Activity [1] of 1.95 mL, an Activity [2] of 2.01 mL and an Activity [3] of 51.2 g. For the same compound, the minimal effective dose [4] was 40 mg/kg, the Emax [5] was “inactive” and the Activity [6] was 58.3 g. The Activity [7] was 38.3 g, the Activity [8] was 46.8 g and the IC50 [9] was 33 µM. The inhibition [10] was “Dose-dependent effect”, the IC50 [11] was greater than 10 µM and the Activity [12] was 38.7 g. The Activity [13] was 49.7 g, the Activity [14] was 57.2 g and the Activity [15] was 47.6 g. The IC80 [16] was 2.31 µM, the inhibition [16] was “Dose-dependent effect” and the IC50 [17] was 20 µM. The IC80 [17] was 37.1 µM and the inhibition [17] was “Dose-dependent effect”.

`Cc1ccc(-c2cc(C(F)(F)F)nn2-c2ccc(S(N)(=O)=O)cc2)cc1` [CELECOXIB] showed an Activity [18] of 1.45 mL, an Activity [19] of 52.9 g and an Activity [20] of 40.7 g. For the same compound, the Activity [21] was 48.3 g, the minimal effective dose [4] was 3 mg/kg and the Activity [22] was 41.6 g. It also gave an Activity [23] of 2.35 mL, an Activity [24] of 39.8 g and an Activity [25] of 44.3 g.
